# Data taken from ChEMBL document CHEMBL1781927, “Highly selective c-Jun N-terminal kinase (JNK) 3 inhibitors with in vitro CNS-like pharmacokinetic properties II. Central core replacement” (Bioorg Med Chem Lett, 2011).
# pIC50: −log10 of the molar value.
# Assays:
# [1] = target: Mitogen-activated protein kinase 9 (Homo sapiens, UniProt P45984); test: Inhibition of JNK2 by TR-FRET assay
# Procedure, shortened: (§1)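 IC50s were determined at a single fixed ATP concentration, and each value is the mean of at least three independent experiments.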
# [2] = target: Mitogen-activated protein kinase 8 (Homo sapiens, UniProt P45983); test: Inhibition of JNK1 by TR-FRET assay; procedure, shortened: as §1
# [3] = target: T1, Mitogen-activated protein kinase 10 (Homo sapiens, UniProt P53779); test: Inhibition of JNK3 by TR-FRET assay; procedure, shortened: as §1
# [4] = Solubility of the compound; assay type: physicochemical
# [5] = Oxidative metabolic stability in mouse liver microsomes assessed as compound remaining after 30 mins; assay type: ADME, Microsome; conditions: read-out: Stability
# Procedure, shortened: (§2)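 Liver microsomes, mouse or human, were incubated with the compound for 30 min under oxidative conditions. The read-out is the percent of parent compound remaining.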
# [6] = Oxidative metabolic stability in human liver microsomes assessed as compound remaining after 30 mins; assay type: ADME, Microsome; conditions: read-out: Stability; procedure, shortened: as §2
# [7] = Selectivity ratio of IC50 for JNK1 to IC50 for JNK3
# [8] = Metabolic stability in mouse liver microsomes assessed as compound remaining after 60 mins in presence of UDPGA; assay type: ADME, Microsome; conditions: read-out: Stability
# [9] = Apparent permeability from apical to basolateral side in MDCK2 cells at 5 uM after 120 mins; assay type: ADME, cell-based, Canis lupus familiaris, MDCK-II; conditions: dog, MDCK
# [10] = Efflux ratio, permeability from apical to basolateral side to basolateral to apical side in MDR1 expressing MDCK2 cells at 5 uM after 120 mins; assay type: ADME, cell-based, Canis lupus familiaris; conditions: dog, mdck-ii, 2 h
# [11] = Metabolic stability in human liver microsomes assessed as compound remaining after 60 mins in presence of UDPGA; assay type: ADME, Microsome; conditions: read-out: Stability
# [12] = target: Protein kinase C beta type (Homo sapiens) (UniProt P05771); test: Inhibition of PRKCB1 at 10 uM
# [13] = target: Calcium/calmodulin-dependent protein kinase type II subunit alpha (Homo sapiens) (UniProt Q9UQM7); test: Inhibition of CAMK2A at 10 uM
# [14] = target: Tyrosine-protein kinase Lck (Homo sapiens) (UniProt P06239); test: Inhibition of LCK at 10 uM
# [15] = target: Rho-associated protein kinase 2 (Homo sapiens) (UniProt O75116); test: Inhibition of ROCK2 at 10 uM
# [16] = target: Tyrosine-protein kinase JAK1 (Homo sapiens) (UniProt P23458); test: Inhibition of JAK1 at 10 uM
# [17] = target: Cyclin-dependent kinase 1/cyclin B1 (Homo sapiens) (UniProt P06493+P14635); test: Inhibition of CDK1/cyclin B at 10 uM; assay type: protein-complex assay
# [18] = target: Proto-oncogene tyrosine-protein kinase receptor Ret (Homo sapiens) (UniProt P07949); test: Inhibition of RET at 10 uM
# [19] = target: Receptor-type tyrosine-protein kinase FLT3 (Homo sapiens) (UniProt P36888); test: Inhibition of FLT3 at 10 uM
# [20] = target: Serine/threonine-protein kinase PLK3 (Homo sapiens) (UniProt Q9H4B4); test: Inhibition of PLK3 at 10 uM
# [21] = target: Protein-tyrosine kinase 2-beta (Homo sapiens) (UniProt Q14289); test: Inhibition of PTK2B at 10 uM
# [22] = target: Serine/threonine-protein kinase 3 (Homo sapiens) (UniProt Q13188); test: Inhibition of STK3 at 10 uM
# [23] = target: Dual specificity tyrosine-phosphorylation-regulated kinase 1B (Homo sapiens) (UniProt Q9Y463); test: Inhibition of DYRK1B at 10 uM
# [24] = target: Tyrosine-protein kinase SYK (Homo sapiens) (UniProt P43405); test: Inhibition of SYK at 10 uM
# [25] = target: Mitogen-activated protein kinase 1 (Homo sapiens) (UniProt P28482); test: Inhibition of MAPK1 at 10 uM
# [26] = target: Serine/threonine-protein kinase 16 (Homo sapiens) (UniProt O75716); test: Inhibition of STK16 at 10 uM
# [27] = target: Receptor-interacting serine/threonine-protein kinase 2 (Homo sapiens) (UniProt O43353); test: Inhibition of RIPK2 at 10 uM
# [28] = target: PI3-kinase p110-alpha/p85-alpha (Homo sapiens) (UniProt P27986+P42336); test: Inhibition of PIK3CA/PIK3R1 at 10 uM; assay type: protein-complex assay
# [29] = target: Cyclin-dependent kinase 2/cyclin A (Homo sapiens) (UniProt P24941+P20248+P78396); test: Inhibition of CDK2/cyclin A at 10 uM; assay type: protein-complex assay
# [30] = target: Dual specificity protein kinase TTK (Homo sapiens) (UniProt P33981); test: Inhibition of TTK at 10 uM
# [31] = target: Platelet-derived growth factor receptor alpha (Homo sapiens) (UniProt P16234); test: Inhibition of PDGFRA at 10 uM
# [32] = target: Tyrosine-protein kinase ABL1 (Homo sapiens) (UniProt P00519); test: Inhibition of ABL1 at 10 uM
# [33] = target: Serine/threonine-protein kinase MARK2 (Homo sapiens) (UniProt Q7KZI7); test: Inhibition of MARK2 at 10 uM
# [34] = target: RAC-alpha serine/threonine-protein kinase (Homo sapiens) (UniProt P31749); test: Inhibition of AKT1 at 10 uM
# [35] = target: Receptor tyrosine-protein kinase erbB-4 (Homo sapiens) (UniProt Q15303); test: Inhibition of ERBB4 at 10 uM
# [36] = target: Insulin receptor (Homo sapiens) (UniProt P06213); test: Inhibition of INSR at 10 uM
# [37] = target: Leucine-rich repeat serine/threonine-protein kinase 2 (Homo sapiens) (UniProt Q5S007); test: Inhibition of LRRK2 at 10 uM
# [38] = target: Serine/threonine-protein kinase PLK1 (Homo sapiens) (UniProt P53350); test: Inhibition of PLK1 at 10 uM
# [39] = target: Cyclin-dependent kinase 5/CDK5 activator 1 (Homo sapiens) (UniProt Q00535+Q15078); test: Inhibition of CDK5/p25 at 10 uM; assay type: protein-complex assay
# [40] = target: Serine/threonine-protein kinase PLK2 (Homo sapiens) (UniProt Q9NYY3); test: Inhibition of PLK2 at 10 uM
# [41] = target: Serine/threonine-protein kinase PAK 4 (Homo sapiens) (UniProt O96013); test: Inhibition of PAK4 at 10 uM
# [42] = target: RAF proto-oncogene serine/threonine-protein kinase (Homo sapiens) (UniProt P04049); test: Inhibition of RAF1 at 10 uM
# [43] = target: Glycogen synthase kinase-3 beta (Homo sapiens) (UniProt P49841); test: Inhibition of GSK3B at 10 uM
# [44] = target: T1, Mitogen-activated protein kinase 10; test: Inhibition of MAPK10 at 10 uM
# [45] = target: Serine/threonine-protein kinase Chk1 (Homo sapiens) (UniProt O14757); test: Inhibition of CHEK1 at 10 uM
# [46] = target: cAMP-dependent protein kinase catalytic subunit alpha (Homo sapiens) (UniProt P17612); test: Inhibition of PKACA at 10 uM
# [47] = target: Macrophage colony-stimulating factor 1 receptor (Homo sapiens) (UniProt P07333); test: Inhibition of CSF1R at 10 uM
# [48] = target: Dual specificity protein kinase CLK1 (Homo sapiens) (UniProt P49759); test: Inhibition of CLK1 at 10 uM
# Mitogen-activated protein kinase 8, sequence (P45983 whole entry): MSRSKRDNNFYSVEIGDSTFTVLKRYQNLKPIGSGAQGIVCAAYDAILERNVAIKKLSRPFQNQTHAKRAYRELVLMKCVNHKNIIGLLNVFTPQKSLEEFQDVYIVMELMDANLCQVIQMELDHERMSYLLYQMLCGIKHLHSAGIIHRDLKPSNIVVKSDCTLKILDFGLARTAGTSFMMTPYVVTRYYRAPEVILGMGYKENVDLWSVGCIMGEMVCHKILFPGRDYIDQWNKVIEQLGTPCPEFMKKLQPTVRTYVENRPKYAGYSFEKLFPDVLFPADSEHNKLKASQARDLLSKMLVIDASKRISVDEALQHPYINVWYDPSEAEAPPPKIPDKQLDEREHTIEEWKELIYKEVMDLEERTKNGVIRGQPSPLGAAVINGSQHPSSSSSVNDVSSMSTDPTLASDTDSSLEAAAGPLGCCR
# Mitogen-activated protein kinase 9, sequence (P45984 whole entry): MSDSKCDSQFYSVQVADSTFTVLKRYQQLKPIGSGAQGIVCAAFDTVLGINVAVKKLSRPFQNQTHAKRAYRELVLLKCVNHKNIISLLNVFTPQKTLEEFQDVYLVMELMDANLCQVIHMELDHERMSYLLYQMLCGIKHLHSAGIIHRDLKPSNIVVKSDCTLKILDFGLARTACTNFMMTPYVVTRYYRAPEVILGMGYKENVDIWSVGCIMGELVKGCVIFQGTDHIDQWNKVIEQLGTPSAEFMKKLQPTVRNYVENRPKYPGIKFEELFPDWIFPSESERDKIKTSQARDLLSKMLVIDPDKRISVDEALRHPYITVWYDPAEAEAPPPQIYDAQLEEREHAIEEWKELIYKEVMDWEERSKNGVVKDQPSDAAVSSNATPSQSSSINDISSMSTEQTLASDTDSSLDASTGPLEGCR
# T1 sequence (P53779 whole entry): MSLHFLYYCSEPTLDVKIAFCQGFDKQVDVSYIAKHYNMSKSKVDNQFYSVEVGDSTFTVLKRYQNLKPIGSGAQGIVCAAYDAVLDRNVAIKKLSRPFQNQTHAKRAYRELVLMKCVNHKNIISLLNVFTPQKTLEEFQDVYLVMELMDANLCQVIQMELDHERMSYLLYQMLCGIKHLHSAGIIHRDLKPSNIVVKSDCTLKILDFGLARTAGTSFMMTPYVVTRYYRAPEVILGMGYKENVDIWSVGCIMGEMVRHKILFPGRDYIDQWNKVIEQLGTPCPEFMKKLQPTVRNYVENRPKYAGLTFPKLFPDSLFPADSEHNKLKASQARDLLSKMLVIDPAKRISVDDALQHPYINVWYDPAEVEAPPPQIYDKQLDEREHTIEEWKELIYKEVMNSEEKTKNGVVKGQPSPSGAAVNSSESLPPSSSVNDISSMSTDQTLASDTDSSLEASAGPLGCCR
# Tyrosine-protein kinase ABL1 (Homo sapiens), sequence (P00519 whole entry): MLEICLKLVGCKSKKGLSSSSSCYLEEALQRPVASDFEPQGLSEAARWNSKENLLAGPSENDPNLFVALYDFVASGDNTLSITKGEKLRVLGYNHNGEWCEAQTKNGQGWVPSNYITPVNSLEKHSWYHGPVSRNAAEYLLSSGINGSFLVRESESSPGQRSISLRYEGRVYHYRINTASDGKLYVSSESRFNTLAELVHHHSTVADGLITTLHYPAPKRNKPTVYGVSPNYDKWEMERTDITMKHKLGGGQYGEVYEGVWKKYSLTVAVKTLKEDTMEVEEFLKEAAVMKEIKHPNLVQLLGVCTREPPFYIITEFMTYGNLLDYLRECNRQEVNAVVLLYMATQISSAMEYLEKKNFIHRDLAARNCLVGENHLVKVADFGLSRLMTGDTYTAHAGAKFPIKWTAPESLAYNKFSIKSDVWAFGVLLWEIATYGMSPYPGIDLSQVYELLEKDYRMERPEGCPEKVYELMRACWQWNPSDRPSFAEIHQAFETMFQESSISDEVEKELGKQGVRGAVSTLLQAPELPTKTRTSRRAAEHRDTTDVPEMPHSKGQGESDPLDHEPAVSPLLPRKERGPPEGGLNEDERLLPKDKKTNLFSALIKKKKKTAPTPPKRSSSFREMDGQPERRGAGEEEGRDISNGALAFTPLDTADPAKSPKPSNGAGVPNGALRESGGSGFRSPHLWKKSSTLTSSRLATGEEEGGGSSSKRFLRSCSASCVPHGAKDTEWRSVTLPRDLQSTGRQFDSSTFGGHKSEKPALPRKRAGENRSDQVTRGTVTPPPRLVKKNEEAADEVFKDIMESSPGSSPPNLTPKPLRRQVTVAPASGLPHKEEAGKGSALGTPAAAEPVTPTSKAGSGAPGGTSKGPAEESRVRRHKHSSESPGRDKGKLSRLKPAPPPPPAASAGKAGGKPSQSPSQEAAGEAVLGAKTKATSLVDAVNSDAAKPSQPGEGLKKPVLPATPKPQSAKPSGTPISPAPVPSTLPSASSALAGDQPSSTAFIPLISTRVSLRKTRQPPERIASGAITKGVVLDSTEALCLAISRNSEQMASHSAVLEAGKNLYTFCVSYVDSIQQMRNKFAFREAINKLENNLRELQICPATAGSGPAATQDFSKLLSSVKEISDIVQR
# Receptor tyrosine-protein kinase erbB-4 (Homo sapiens), sequence (Q15303 whole entry): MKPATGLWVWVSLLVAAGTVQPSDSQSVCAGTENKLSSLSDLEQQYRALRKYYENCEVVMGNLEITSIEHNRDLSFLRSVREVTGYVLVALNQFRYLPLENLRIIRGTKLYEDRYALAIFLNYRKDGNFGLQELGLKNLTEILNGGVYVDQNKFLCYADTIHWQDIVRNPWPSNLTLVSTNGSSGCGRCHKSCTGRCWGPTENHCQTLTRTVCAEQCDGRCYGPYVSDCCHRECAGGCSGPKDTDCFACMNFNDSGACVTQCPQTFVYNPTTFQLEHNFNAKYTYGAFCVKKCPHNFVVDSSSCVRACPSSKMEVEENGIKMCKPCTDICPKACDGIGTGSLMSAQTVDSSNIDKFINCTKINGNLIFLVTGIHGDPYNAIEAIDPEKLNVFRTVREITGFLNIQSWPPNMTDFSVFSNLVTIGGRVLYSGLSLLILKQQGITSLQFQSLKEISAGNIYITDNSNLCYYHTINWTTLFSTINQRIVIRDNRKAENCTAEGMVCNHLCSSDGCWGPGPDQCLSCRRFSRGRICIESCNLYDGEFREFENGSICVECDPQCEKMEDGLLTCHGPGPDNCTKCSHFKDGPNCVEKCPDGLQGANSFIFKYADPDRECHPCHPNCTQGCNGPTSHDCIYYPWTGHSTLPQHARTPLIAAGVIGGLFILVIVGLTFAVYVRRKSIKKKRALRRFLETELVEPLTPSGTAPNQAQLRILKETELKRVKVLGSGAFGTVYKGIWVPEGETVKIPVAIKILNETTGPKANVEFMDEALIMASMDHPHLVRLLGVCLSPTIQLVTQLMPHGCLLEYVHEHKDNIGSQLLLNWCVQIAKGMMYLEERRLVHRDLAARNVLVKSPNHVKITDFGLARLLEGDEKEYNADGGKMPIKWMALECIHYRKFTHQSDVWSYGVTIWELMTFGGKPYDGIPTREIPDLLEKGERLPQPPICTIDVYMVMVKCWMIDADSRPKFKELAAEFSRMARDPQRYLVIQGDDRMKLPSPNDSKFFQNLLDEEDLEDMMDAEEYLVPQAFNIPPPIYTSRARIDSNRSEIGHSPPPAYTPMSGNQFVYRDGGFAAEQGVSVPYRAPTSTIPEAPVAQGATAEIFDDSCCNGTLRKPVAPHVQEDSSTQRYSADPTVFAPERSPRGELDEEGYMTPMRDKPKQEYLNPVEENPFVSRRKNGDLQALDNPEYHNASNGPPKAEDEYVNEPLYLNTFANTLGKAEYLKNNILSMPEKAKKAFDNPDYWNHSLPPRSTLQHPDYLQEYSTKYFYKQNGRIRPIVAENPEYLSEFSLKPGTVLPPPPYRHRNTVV
# Calcium/calmodulin-dependent protein kinase type II subunit alpha (Homo sapiens), sequence (Q9UQM7 whole entry): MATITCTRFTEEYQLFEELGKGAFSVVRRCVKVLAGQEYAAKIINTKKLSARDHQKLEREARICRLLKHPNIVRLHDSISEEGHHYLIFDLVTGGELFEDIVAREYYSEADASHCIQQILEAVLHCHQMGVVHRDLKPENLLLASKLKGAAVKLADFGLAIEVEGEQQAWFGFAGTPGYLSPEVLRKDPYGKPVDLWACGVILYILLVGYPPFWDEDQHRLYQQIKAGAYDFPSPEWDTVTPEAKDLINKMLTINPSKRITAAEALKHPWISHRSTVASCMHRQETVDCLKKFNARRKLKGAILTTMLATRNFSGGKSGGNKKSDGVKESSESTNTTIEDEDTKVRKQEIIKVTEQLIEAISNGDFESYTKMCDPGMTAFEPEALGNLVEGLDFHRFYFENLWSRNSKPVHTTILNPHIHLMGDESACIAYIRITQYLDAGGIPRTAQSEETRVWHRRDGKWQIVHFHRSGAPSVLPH
# Mitogen-activated protein kinase 1 (Homo sapiens), sequence (P28482 whole entry): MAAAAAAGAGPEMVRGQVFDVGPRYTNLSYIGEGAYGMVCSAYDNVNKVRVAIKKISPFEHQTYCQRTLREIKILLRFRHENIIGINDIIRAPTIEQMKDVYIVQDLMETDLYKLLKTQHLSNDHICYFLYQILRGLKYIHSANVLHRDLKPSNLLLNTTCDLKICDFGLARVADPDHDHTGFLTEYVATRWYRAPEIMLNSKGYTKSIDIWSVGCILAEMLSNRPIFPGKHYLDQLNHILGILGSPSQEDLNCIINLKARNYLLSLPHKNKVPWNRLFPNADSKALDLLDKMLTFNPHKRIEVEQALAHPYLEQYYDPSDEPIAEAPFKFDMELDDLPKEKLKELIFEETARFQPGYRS
# Serine/threonine-protein kinase 16 (Homo sapiens), sequence (O75716 whole entry): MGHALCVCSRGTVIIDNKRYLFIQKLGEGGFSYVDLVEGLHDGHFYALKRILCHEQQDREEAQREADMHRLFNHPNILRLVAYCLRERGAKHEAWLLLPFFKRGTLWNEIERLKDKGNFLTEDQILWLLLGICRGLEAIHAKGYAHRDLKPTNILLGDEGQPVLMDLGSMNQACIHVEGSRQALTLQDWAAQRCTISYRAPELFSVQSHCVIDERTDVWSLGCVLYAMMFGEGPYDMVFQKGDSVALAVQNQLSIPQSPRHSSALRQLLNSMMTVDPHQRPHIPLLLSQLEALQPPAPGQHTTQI
structure (smiles),measurement,setting,value
c1ccc2cc(-n3nnnc3-c3ccncc3)ccc2c1,pIC50,[1],< 4.30
same,pIC50,[2],< 4.30
same,pIC50,[3],4.31
same,solubility,[4],15 µM
c1ccc2cc(-c3nnnn3-c3ccncc3)ccc2c1,remaining at 0.5 h,[5],0%
same,remaining at 0.5 h,[6],16%
same,pIC50,[1],< 4.30
same,pIC50,[2],< 4.30
same,pIC50,[3],< 4.30
c1ccc2cc(-c3[nH]ncc3-c3ccncc3)ccc2c1,Ratio IC50,[7],20
c1ccc2cc(-n3ccnc3-c3ccncc3)ccc2c1,remaining at 0.5 h,[5],0%
same,remaining at 0.5 h,[6],18%
same,pIC50,[1],5.19
same,pIC50,[2],< 4.30
same,pIC50,[3],5.72
c1ccc2cc(-c3n[nH]cc3-c3ccncc3)ccc2c1,remaining at 0.5 h,[5],1%
same,remaining at 0.5 h,[6],52%
same,remaining at 1 h,[8],100%
same,pIC50,[1],6.06
same,"Papp A→B at 2 h, 5 µM",[9],169 nm/s
same,pIC50,[2],5.15
same,Ratio,[10],1.14
same,remaining at 1 h,[11],73%
same,pIC50,[3],6.61
FC(F)(F)c1nnc(-c2ccncc2)n1-c1ccc2ccccc2c1,pIC50,[1],< 4.30
same,pIC50,[2],< 4.30
same,pIC50,[3],< 4.30
same,solubility,[4],15 µM
S=c1[nH]nc(-c2ccncc2)n1-c1ccc2ccccc2c1,inhibition,[12],25%
same,inhibition,[13],49%
same,inhibition,[14],0%
same,inhibition,[15],25%
same,inhibition,[16],0%
same,remaining at 0.5 h,[5],100%
same,inhibition,[17],3%
same,inhibition,[18],0%
same,remaining at 0.5 h,[6],100%
same,remaining at 1 h,[8],1%
same,inhibition,[19],41%
same,inhibition,[20],94%
same,inhibition,[21],1%
same,pIC50,[1],5.53
same,inhibition,[22],0%
same,inhibition,[23],16%
same,inhibition,[24],26%
same,inhibition,[25],2%
same,inhibition,[26],0%
same,inhibition,[27],4%
same,inhibition,[28],42%
same,inhibition,[29],0%
same,pIC50,[2],4.90
same,Ratio,[10],1.12
same,remaining at 1 h,[11],8%
same,Ratio IC50,[7],> 10
same,inhibition,[30],39%
same,inhibition,[31],11%
same,inhibition,[32],8%
same,inhibition,[33],1%
same,inhibition,[34],1%
same,inhibition,[35],12%
same,inhibition,[36],5%
same,inhibition,[37],13%
same,inhibition,[38],22%
same,inhibition,[39],19%
same,inhibition,[40],73%
same,inhibition,[41],8%
same,inhibition,[42],45%
same,inhibition,[43],28%
same,inhibition,[44],44%
same,inhibition,[45],0%
same,pIC50,[3],6.25
same,inhibition,[46],93%
same,inhibition,[47],46%
same,inhibition,[48],5%
same,solubility,[4],100 µM
S=c1[nH]nc(-c2ccnc(NCC3CC3)c2)n1-c1ccc2ccccc2c1,pIC50,[1],5.65
same,pIC50,[2],< 4.30
same,pIC50,[3],6.02
same,solubility,[4],35 µM
S=c1[nH]nc(-c2ccncc2)n1-c1cnc2ccccc2c1,pIC50,[1],< 4.30
same,pIC50,[2],< 4.30
same,pIC50,[3],< 4.30
same,solubility,[4],100 µM
c1ccc2cc(-c3ccnn3-c3ccncc3)ccc2c1,remaining at 0.5 h,[5],0%
same,remaining at 0.5 h,[6],2%
same,pIC50,[1],5.03
same,pIC50,[2],4.38
same,pIC50,[3],5.61
c1ccc2cc(-c3[nH]nnc3-c3ccncc3)ccc2c1,remaining at 0.5 h,[5],2%
same,remaining at 0.5 h,[6],44%
same,pIC50,[1],5.91
same,"Papp A→B at 2 h, 5 µM",[9],152 nm/s
same,pIC50,[2],5.16
same,pIC50,[3],6.44
S=c1[nH]nc(-c2ccncc2)n1-c1ccc2ncccc2c1,pIC50,[1],< 4.30
same,pIC50,[2],< 4.30
same,pIC50,[3],4.50
same,solubility,[4],15 µM
c1ccc2cc(-c3nn[nH]c3-c3ccncc3)ccc2c1,Ratio IC50,[7],20
N/N=c1\[nH]nc(-c2ccncc2)n1-c1ccc2ccccc2c1,pIC50,[1],4.47
same,pIC50,[2],< 4.30
same,pIC50,[3],4.83
same,solubility,[4],65 µM
